Measured values reported in paper PMC11607387 (Nature Communications, 2024).

Legend:
[1] = DLS size, PDI and zeta potential of nanoparticles; assay type: physicochemical; settings: without dBET6
[2] = molecular target: T1, human MMP-2 (Homo sapiens, UniProt P08253); experiment: MMP-2 responsiveness; assay type: biochemical; settings: human MMP-2, 4 and 24 h, 37 °C, MALDI-TOF-MS
T1 sequence (P08253 110-660): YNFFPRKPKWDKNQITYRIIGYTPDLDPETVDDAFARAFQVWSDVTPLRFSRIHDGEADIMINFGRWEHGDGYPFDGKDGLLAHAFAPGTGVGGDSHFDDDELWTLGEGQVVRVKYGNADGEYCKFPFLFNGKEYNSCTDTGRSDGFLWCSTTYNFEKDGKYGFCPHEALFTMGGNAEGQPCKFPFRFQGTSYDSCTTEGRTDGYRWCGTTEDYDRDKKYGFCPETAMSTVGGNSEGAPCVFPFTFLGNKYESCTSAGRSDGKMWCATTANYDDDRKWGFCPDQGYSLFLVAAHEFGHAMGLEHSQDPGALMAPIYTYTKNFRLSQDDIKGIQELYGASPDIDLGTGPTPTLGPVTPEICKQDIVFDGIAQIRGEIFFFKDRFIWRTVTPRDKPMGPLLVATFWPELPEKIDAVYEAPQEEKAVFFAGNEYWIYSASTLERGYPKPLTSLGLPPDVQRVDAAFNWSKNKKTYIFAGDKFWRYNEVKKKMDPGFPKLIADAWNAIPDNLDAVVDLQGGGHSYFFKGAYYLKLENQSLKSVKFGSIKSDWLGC

[3] = system: 4T1 cells; experiment: Cellular uptake by flow cytometry and fluorescence microscopy; assay type: cell-based, murine; settings: flow cytometry, Ce6 5 μg/mL
In short: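 4T1 cells (1 × 10^5/well) grown to 80% confluency, exposed to formulations in serum-free 1640 medium at equal Ce6 (5 μg/mL) for 1, 4 or 12 h, then analysed by flow cytometry (n = 3). For microscopy, cells (2 × 10^5/well) on coverslips grown 36 h to 60% confluency, treated likewise, washed with cold PBS, fixed, DAPI-stained (1 μg/ml, 5 min) and imaged.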

[4] = system: RAW264.7 cells; experiment: MTT cytotoxicity on RAW264.7 cells; assay type: cell-based; settings: for cytotoxicity in RAW 264.7 cells: without laser
In short: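 RAW264.7 cells seeded at 5 × 10^3/well, grown 24 h, then exposed to preparations across a concentration series. After 4 h, only the laser groups were irradiated (650 nm); all cells were incubated a further 20 h, and viability was read by MTT.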

[5] = system: 4T1 cells; experiment: Wound healing assay; assay type: cell-based, murine; settings: 24 h, cell motility = 1 - wound area at 24 h/wound area at 0 h
In short: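 4T1 monolayers in 12-well plates at 80% confluency were scratched with a 10 μL tip and washed three times with cold PBS, then treated with formulations. Laser groups were irradiated after 4 h. At 24 h, cells were fixed, stained with 0.1% crystal violet, and the scratched area imaged by inverted microscope.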

[6] = system: BALB/c nude mice bearing primary tumors of breast cancer; experiment: Biodistribution after intravenous injection; assay type: in vivo; settings: 24 h post intravenous injection, ex vivo
In short: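 Tumour-bearing BALB/c nude mice, tumours about 200 mm3 roughly 14 days after cell injection, randomised into four groups (n = 4). Ce6-labelled formulations were given intravenously and imaged on IVIS at 1, 2, 4, 8, 12 and 24 h. At 24 h animals were sacrificed; tumours and major organs were imaged ex vivo, fluorescence semi-quantified, then fixed and frozen-sectioned for imaging.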

[7] = system: BALB/c nude mice bearing breast cancer; experiment: Tumor retention after intra-tumoral injection; assay type: in vivo; settings: 48 h post intra-tumoral injection, ex vivo
In short: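 Breast-tumour-bearing BALB/c nude mice received formulations intratumorally. IVIS fluorescence imaging at 5 min and 4, 8, 12, 24, 36 and 48 h post-injection. Tumours and major organs were imaged ex vivo, then fixed, dehydrated and frozen-sectioned for fluorescence imaging.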

[8] = system: mice bearing 4T1-Luc brain-metastatic tumor; experiment: Brain accumulation in brain-metastasis model; settings: ex vivo, 8 h post intravenous injection
In short: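 Brain-metastasis model: 4T1-Luc cells (5 × 10^3) implanted stereotactically into right hippocampus. After 10 days, grouped by bioluminescence intensity (n = 4). Formulations given intravenously; IVIS fluorescence imaging at 1, 2, 4 and 8 h. At 8 h, mice sacrificed; brains and major organs imaged ex vivo for fluorescence.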

Compound: Ce6-FFRFKGPLGLAGC-PEG-DSPE [CFMPD]
- size of self-assembled nanoparticles [1]: around 90 nm
- molecular mass change after incubation with MMP-2 [2]: distinct new peaks belonging to the post-enzymatic fragmentation
- fluorescence signal relative to free Ce6 (cellular uptake) ([3]; 1 h): 6.53 fold
- fluorescence signal relative to free Ce6 (cellular uptake) ([3]; 4 h): 4.13 fold
- fluorescence signal relative to free Ce6 (cellular uptake) ([3]; 12 h): 3.64 fold
- cytotoxicity in RAW 264.7 cells [4]: negligible cytotoxicity
- cell mobility (wound healing) [5]: 37.0%
- tumor fluorescent signal, fold higher than CFPD [6]: 1.22 fold
- tumor fluorescent signal, fold higher than CPD [6]: 1.71 fold
- tumor fluorescence intensity, fold stronger than CFPD [7]: 1.72 fold
- brain fluorescence, fold stronger than CFPD [8]: 1.46 fold
- brain fluorescence, fold stronger than CPD [8]: 2.04 fold
- brain fluorescence, fold stronger than Ce6 [8]: 2.43 fold

Compound: Cc1sc2c(c1C)C(c1ccc(Cl)cc1)=N[C@@H](CC(=O)NCCCCCCCCNC(=O)COc1cccc3c1C(=O)N(C1CCC(=O)NC1=O)C3=O)c1nnc(C)n1-2 (stereo partly shown) [dBET6, reference compound]
- influence on cell viability of RAW264.7 cells ([4]; dBET6 0.25 μg/mL): no influence on cell viability

Compound: Ce6-PEG3400-DSPE [CPD]
- size of self-assembled nanoparticles [1]: around 90 nm
- cytotoxicity in RAW 264.7 cells [4]: negligible cytotoxicity

Compound: Ce6-FFRFKGPGLLAGC-PEG-DSPE [CFPD]
- size of self-assembled nanoparticles [1]: around 90 nm
- molecular mass change after incubation with MMP-2 [2]: no significant change in molecular mass
- fluorescence signal relative to free Ce6 (cellular uptake) ([3]; 1 h): 5.71 fold
- fluorescence signal relative to free Ce6 (cellular uptake) ([3]; 4 h): 3.73 fold
- fluorescence signal relative to free Ce6 (cellular uptake) ([3]; 12 h): 3.10 fold
- cytotoxicity in RAW 264.7 cells [4]: negligible cytotoxicity
